Experimental findings from ChEMBL document CHEMBL1156853, “Structure-function relationships and crystal structures of the vitamin D receptor bound 2 alpha-methyl-(20S,23S)- and 2 alpha-methyl-(20S,23R)-epoxymethano-1 alpha,25-dihydroxyvitamin D3” (J Med Chem, 2010) are described below.

Calls of active or inactive are those of the source. The calls are words filed in the database; no cut-off is given here.

In data set [1] the test system is HL-60. Description: Induction of cell differentiation in human HL60 cells assessed as CD11c and CD14 expression at 0.1 nM after 96 hrs relative to untreated control. It is filed as functional. The essentials: (§1)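 HL60 cells plated at 4 × 10^5 cells/mL in RPMI/10% FCS at 37 °C and treated 96 h, with 0.7% ethanol control. Stained with PE-anti-CD11c and FITC-anti-CD14, and Topro-3 added to exclude dead cells. Flow cytometry counted the CD11c/CD14 double-positive subpopulation. Representative of three experiments.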

Data set [2] has as its system HL-60. The experiment in a line: Antiproliferative activity against human HL60 cells after 96 hrs. The format is functional, cell-based. The essentials: (§2)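 HL60 cells grown in RPMI with 10% fetal calf serum at 37 °C without CO2. Plated at 4 × 10^5 cells/mL and exposed 96 h to various ligand concentrations, with 0.7% ethanol as control. Cells then counted; mean ± SEM.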

For data set [3], the system named is HL-60. Description: Antiproliferative activity against human HL60 cells at 0.1 nM after 96 hrs. It is filed as functional, cell-based. The essentials:
as §2

The test system of data set [4] is HL-60. The experiment in a line: Induction of cell differentiation in human HL60 cells assessed as CD11c and CD14 expression after 96 hrs. It is filed as functional, cell-based. Summed up: as §1
For data set [5], the target named is T1, Vitamin D3 receptor (Homo sapiens) (UniProt P11473).
T1 sequence (whole entry): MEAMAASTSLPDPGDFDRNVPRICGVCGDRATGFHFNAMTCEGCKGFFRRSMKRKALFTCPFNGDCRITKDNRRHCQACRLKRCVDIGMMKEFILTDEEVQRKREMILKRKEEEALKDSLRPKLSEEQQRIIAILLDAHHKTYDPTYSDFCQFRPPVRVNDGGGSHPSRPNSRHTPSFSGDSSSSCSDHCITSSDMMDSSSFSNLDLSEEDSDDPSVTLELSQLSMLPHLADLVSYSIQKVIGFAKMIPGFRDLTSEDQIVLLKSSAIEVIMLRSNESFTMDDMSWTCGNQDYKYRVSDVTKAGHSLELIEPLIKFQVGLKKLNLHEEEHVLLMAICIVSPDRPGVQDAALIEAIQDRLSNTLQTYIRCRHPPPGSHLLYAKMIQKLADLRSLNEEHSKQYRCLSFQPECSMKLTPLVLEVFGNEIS
Description: Binding affinity to human VDR ligand binding domain assessed as SRC1 peptide binding dissociation constant by fluorescence anisotrophy relative to 1-alpha,25(OH)(2)D(3). The essentials:
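Steady-state fluorescence anisotropy at 20 °C. Kd obtained from anisotropy values of free peptide, peptide at each protein concentration and plateau. Representative of three experiments.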

For data set [6], the system named is Mus musculus. The experiment in a line: Toxicity in C57BL/6J mouse assessed as increase in serum calcium level at 0.1 ug/kg, ip administered every 2 days for 3 weeks. It is filed as organism-based. Particulars: in vivo, 0.0001 mg/kg. The essentials:
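Male C57BL/6J mice, 6-7 weeks old, 6-7 per group. Ligand in sesame oil given ip at 0.1 μg/kg every second day for 3 weeks; vehicle controls received sesame oil. Serum calcium measured weekly after a 3 h fast, by clinical analyzer kit. Mean ± SEM.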

Data set [7] addresses T1, Vitamin D3 receptor (Homo sapiens). The experiment in a line: Agonist activity at GAL4 tagged human VDR ligand binding domain expressed in MCF7 cells assessed as receptor transactivation at 0.1 nM by luciferase reporter gene assay relative to (20S,23S)-epoxymethano-1 alpha,25-dihydroxyvitamin D(3). It is filed as cell-based. The essentials:
(§3)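 Gal4 DBD fused to human VDR LBD (90-427). MCF-7 cells seeded at 10^5 per well and grown overnight in phenol red-free DMEM with 10% charcoal-treated FCS and insulin. Transfected (jetPEI) with Gal4-VDR, ptk-LUC reporter and β-galactosidase plasmid. Ligand or solvent added 10 h later in phenol red-free DMEM/10% FCS. Luciferase read 24 h after stimulation and normalized to β-galactosidase. Triplicates, at least three experiments.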
On the technique in general: A reporter such as luciferase makes a cellular process visible.

Data set [8] shares this target. The experiment in a line: Agonist activity at GAL4 tagged human VDR ligand binding domain expressed in MCF7 cells assessed as receptor transactivation at 5 nM by luciferase reporter gene assay relative to 1-alpha,25(OH)(2)D(3). It is filed as cell-based. Summed up: as §3
For data set [9] the target is unchanged. Description: Agonist activity at GAL4 tagged human VDR ligand binding domain expressed in MCF7 cells assessed as receptor transactivation at 0.1 nM by luciferase reporter gene assay relative to 1-alpha,25(OH)(2)D(3). The format is cell-based. Summed up: as §3
Data set [10] shares this target. Description: Agonist activity at GAL4 tagged human VDR ligand binding domain expressed in MCF7 cells assessed as receptor transactivation at 0.1 nM by luciferase reporter gene assay relative to 2alpha-methyl-(20S,23S)-epoxymethano-1 alpha,25-dihydroxyvitamin D(3). The format is cell-based. The essentials:
as §3

The target is the same in data set [11]. The experiment in a line: Agonist activity at GAL4 tagged human VDR ligand binding domain expressed in MCF7 cells assessed as receptor transactivation at 1 nM by luciferase reporter gene assay relative to 2alpha-methyl-(20S,23S)-epoxymethano-1 alpha,25-dihydroxyvitamin D(3). The format is cell-based. The essentials: as §3
The target is the same in data set [12]. Description: Agonist activity at GAL4 tagged human VDR ligand binding domain expressed in MCF7 cells assessed as receptor transactivation at 5 nM by luciferase reporter gene assay relative to 2alpha-methyl-(20S,23S)-epoxymethano-1 alpha,25-dihydroxyvitamin D(3). It is filed as cell-based. The essentials:
as §3

Turning to `C=C1/C(=C\C=C2/CCC[C@]3(C)[C@@H]([C@@H]4C[C@H](CC(C)(C)O)CO4)CC[C@@H]23)C[C@@H](O)[C@H](C)[C@@H]1O`, the outcome in data set [1] and in data set [3] was inactive. In addition, the Activity entry in data set [2] was “Dose-dependent effect”; in [4] it was “Dose-dependent effect”; in data set [6] it was “Non-toxic”. Besides, in data set [5], the fold change (FC) turned out to be 3.2.

Consider `C=C1/C(=C\C=C2/CCC[C@]3(C)[C@@H]([C@H](C)CCCC(C)(C)O)CC[C@@H]23)C[C@@H](O)C[C@@H]1O`, for which the outcome in data set [1] and in [3] was inactive.

`C=C1/C(=C\C=C2/CCC[C@]3(C)[C@@H]([C@@H]4C[C@@H](CC(C)(C)O)CO4)CC[C@@H]23)C[C@@H](O)[C@H](C)[C@@H]1O`: the result in data set [1], in data set [3] and in data set [8] was Active. Also, the “fold change (FC)” value in [1] is 10; in [7] it was 3.8; in [5], 1.3; in data set [9], 13. The Activity result in data set [6] is “Toxic”.

Regarding `C=C1/C(=C\C=C2/CCC[C@]3(C)[C@@H]([C@@H]4C[C@@H](CC(C)(C)O)CO4)CC[C@@H]23)C[C@@H](O)C[C@@H]1O`, the outcome in data set [1] and in [3] was inactive. Further, the Activity in [10] was 26%; in [11] it was 42%; in data set [12], 73%; in data set [6], “Toxic”. The fold change (FC) in [5] came out at 0.9.

Consider `C=C1/C(=C\C=C2/CCC[C@]3(C)[C@@H]([C@@H]4C[C@H](CC(C)(C)O)CO4)CC[C@@H]23)C[C@@H](O)C[C@@H]1O`, for which the outcome in data set [1] and in data set [3] was inactive. The Activity result in data set [2] and in data set [4] was “Dose-dependent effect” in each case. Besides, the fold change (FC) in data set [5] came out at 1.7.
